Measurements as given in ChEMBL document CHEMBL1795269, “Novel (E)-5-styryl-2,2'-bithiophene derivatives as ligands for β-amyloid plaques” (Eur J Med Chem, 2011).

Assays:
[1] = Octanol-phosphate buffer partition coefficient, log D of the compound at pH 7.4; type: physicochemical
In short: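 Radiotracer added to premixed n-octanol (3 g) and PBS (0.05 M, pH 7.4; 3 g), and partitioned between the two phases.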

Blood [2] = assay: Biodistribution in Kunming mouse blood at 1 uCi, iv after 2 mins by gamma counting; type: ADME, organism-based; settings: in vivo
In short: (§1)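 Female normal KunMing mice, about 20 g. [125I]-labelled tracer (1 μCi) in 100 μL saline injected into the tail vein. Mice killed at set times after injection; organs removed, weighed and counted in a gamma counter. %ID/g of wet tissue calculated against diluted aliquots of the injected dose.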

Blood [3] = assay: Biodistribution in Kunming mouse blood at 1 uCi, iv after 15 mins by gamma counting; type: ADME, organism-based; settings: in vivo, 0.25 h; in short: as §1
Blood [4] = assay: Biodistribution in Kunming mouse blood at 1 uCi, iv after 30 mins by gamma counting; type: ADME, organism-based; settings: in vivo, 0.5 h; in short: as §1
Blood [5] = assay: Biodistribution in Kunming mouse blood at 1 uCi, iv after 60 mins by gamma counting; type: ADME, organism-based; settings: in vivo, 1 h; in short: as §1
Blood [6] = assay: Biodistribution in Kunming mouse blood at 1 uCi, iv after 120 mins by gamma counting; type: ADME, organism-based; settings: in vivo, 2 h; in short: as §1
Brain [7] = assay: Biodistribution in Kunming mouse brain at 1 uCi, iv after 2 mins by gamma counting; type: ADME, organism-based; settings: in vivo; in short: as §1
Brain [8] = assay: Biodistribution in Kunming mouse brain at 1 uCi, iv after 15 mins by gamma counting; type: ADME, organism-based; settings: in vivo, 0.25 h; in short: as §1
Brain [9] = assay: Biodistribution in Kunming mouse brain at 1 uCi, iv after 30 mins by gamma counting; type: ADME, organism-based; settings: in vivo, 0.5 h; in short: as §1
Brain [10] = assay: Biodistribution in Kunming mouse brain at 1 uCi, iv after 60 mins by gamma counting; type: ADME, organism-based; settings: in vivo, 1 h; in short: as §1
Brain [11] = assay: Biodistribution in Kunming mouse brain at 1 uCi, iv after 120 mins by gamma counting; type: ADME, organism-based; settings: in vivo, 2 h; in short: as §1
Heart [12] = assay: Biodistribution in Kunming mouse heart at 1 uCi, iv after 2 mins by gamma counting; type: ADME, organism-based; settings: in vivo; in short: as §1
Heart [13] = assay: Biodistribution in Kunming mouse heart at 1 uCi, iv after 15 mins by gamma counting; type: ADME, organism-based; settings: in vivo, 0.25 h; in short: as §1
Heart [14] = assay: Biodistribution in Kunming mouse heart at 1 uCi, iv after 30 mins by gamma counting; type: ADME, organism-based; settings: in vivo, 0.5 h; in short: as §1
Heart [15] = assay: Biodistribution in Kunming mouse heart at 1 uCi, iv after 60 mins by gamma counting; type: ADME, organism-based; settings: in vivo, 1 h; in short: as §1
Heart [16] = assay: Biodistribution in Kunming mouse heart at 1 uCi, iv after 120 mins by gamma counting; type: ADME, organism-based; settings: in vivo, 2 h; in short: as §1
Liver [17] = assay: Biodistribution in Kunming mouse liver at 1 uCi, iv after 2 mins by gamma counting; type: ADME, organism-based; settings: in vivo; in short: as §1
Liver [18] = assay: Biodistribution in Kunming mouse liver at 1 uCi, iv after 15 mins by gamma counting; type: ADME, organism-based; settings: in vivo, 0.25 h; in short: as §1
Liver [19] = assay: Biodistribution in Kunming mouse liver at 1 uCi, iv after 30 mins by gamma counting; type: ADME, organism-based; settings: in vivo, 0.5 h; in short: as §1
Liver [20] = assay: Biodistribution in Kunming mouse liver at 1 uCi, iv after 60 mins by gamma counting; type: ADME, organism-based; settings: in vivo, 1 h; in short: as §1
Liver [21] = assay: Biodistribution in Kunming mouse liver at 1 uCi, iv after 120 mins by gamma counting; type: ADME, organism-based; settings: in vivo, 2 h; in short: as §1
Spleen [22] = assay: Biodistribution in Kunming mouse spleen at 1 uCi, iv after 2 mins by gamma counting; type: ADME, organism-based; settings: in vivo; in short: as §1
Spleen [23] = assay: Biodistribution in Kunming mouse spleen at 1 uCi, iv after 15 mins by gamma counting; type: ADME, organism-based; settings: in vivo, 0.25 h; in short: as §1
Spleen [24] = assay: Biodistribution in Kunming mouse spleen at 1 uCi, iv after 30 mins by gamma counting; type: ADME, organism-based; settings: in vivo, 0.5 h; in short: as §1
Spleen [25] = assay: Biodistribution in Kunming mouse spleen at 1 uCi, iv after 60 mins by gamma counting; type: ADME, organism-based; settings: in vivo, 1 h; in short: as §1
Spleen [26] = assay: Biodistribution in Kunming mouse spleen at 1 uCi, iv after 120 mins by gamma counting; type: ADME, organism-based; settings: in vivo, 2 h; in short: as §1
Lung [27] = assay: Biodistribution in Kunming mouse lung at 1 uCi, iv after 2 mins by gamma counting; type: ADME, organism-based; settings: in vivo; in short: as §1
Lung [28] = assay: Biodistribution in Kunming mouse lung at 1 uCi, iv after 15 mins by gamma counting; type: ADME, organism-based; settings: in vivo, 0.25 h; in short: as §1
Lung [29] = assay: Biodistribution in Kunming mouse lung at 1 uCi, iv after 30 mins by gamma counting; type: ADME, organism-based; settings: in vivo, 0.5 h; in short: as §1
Lung [30] = assay: Biodistribution in Kunming mouse lung at 1 uCi, iv after 60 mins by gamma counting; type: ADME, organism-based; settings: in vivo, 1 h; in short: as §1
Lung [31] = assay: Biodistribution in Kunming mouse lung at 1 uCi, iv after 120 mins by gamma counting; type: ADME, organism-based; settings: in vivo, 2 h; in short: as §1
Kidney [32] = assay: Biodistribution in Kunming mouse kidney at 1 uCi, iv after 2 mins by gamma counting; type: ADME, organism-based; settings: in vivo; in short: as §1
Kidney [33] = assay: Biodistribution in Kunming mouse kidney at 1 uCi, iv after 15 mins by gamma counting; type: ADME, organism-based; settings: in vivo, 0.25 h; in short: as §1
Kidney [34] = assay: Biodistribution in Kunming mouse kidney at 1 uCi, iv after 60 mins by gamma counting; type: ADME, organism-based; settings: in vivo, 1 h; in short: as §1
Kidney [35] = assay: Biodistribution in Kunming mouse kidney at 1 uCi, iv after 120 mins by gamma counting; type: ADME, organism-based; settings: in vivo, 2 h; in short: as §1
Stomach [36] = assay: Biodistribution in Kunming mouse stomach assessed per organ at 1 uCi, iv after 2 mins by gamma counting; type: ADME, organism-based; settings: in vivo; in short: as §1
Stomach [37] = assay: Biodistribution in Kunming mouse stomach assessed per organ at 1 uCi, iv after 15 mins by gamma counting; type: ADME, organism-based; settings: in vivo, 0.25 h; in short: as §1
Stomach [38] = assay: Biodistribution in Kunming mouse stomach assessed per organ at 1 uCi, iv after 30 mins by gamma counting; type: ADME, organism-based; settings: in vivo, 0.5 h; in short: as §1
Stomach [39] = assay: Biodistribution in Kunming mouse stomach assessed per organ at 1 uCi, iv after 60 mins by gamma counting; type: ADME, organism-based; settings: in vivo, 1 h
Stomach [40] = assay: Biodistribution in Kunming mouse stomach assessed per organ at 1 uCi, iv after 120 mins by gamma counting; type: ADME, organism-based; settings: in vivo, 2 h; in short: as §1
Muscle tissue [41] = assay: Biodistribution in Kunming mouse muscle at 1 uCi, iv after 2 mins by gamma counting; type: ADME, organism-based; settings: in vivo; in short: as §1
Muscle tissue [42] = assay: Biodistribution in Kunming mouse muscle at 1 uCi, iv after 15 mins by gamma counting; type: ADME, organism-based; settings: in vivo, 0.25 h; in short: as §1
Muscle tissue [43] = assay: Biodistribution in Kunming mouse muscle at 1 uCi, iv after 30 mins by gamma counting; type: ADME, organism-based; settings: in vivo, 0.5 h; in short: as §1
Muscle tissue [44] = assay: Biodistribution in Kunming mouse muscle at 1 uCi, iv after 60 mins by gamma counting; type: ADME, organism-based; settings: in vivo, 1 h; in short: as §1
Muscle tissue [45] = assay: Biodistribution in Kunming mouse muscle at 1 uCi, iv after 120 mins by gamma counting; type: ADME, organism-based; settings: in vivo, 2 h; in short: as §1
Kidney [46] = assay: Biodistribution in Kunming mouse kidney at 1 uCi, iv after 30 mins by gamma counting; type: ADME, organism-based; settings: in vivo, 0.5 h; in short: as §1

Compound `[125I]c1ccc(/C=C/c2ccc(-c3cccs3)s2)cc1` has a logD [1] of 3.31, a Drug uptake (Blood [2]) of 12.1 % ID/g and a Drug uptake (Blood [3]) of 1.38 % ID/g. The Drug uptake (Blood [4]) was 1.16 % ID/g, the Drug uptake (Blood [5]) was 1.29 % ID/g and the Drug uptake (Blood [6]) was 1.76 % ID/g. For the same compound, the Drug uptake (Brain [7]) was 2.11 % ID/g, the Drug uptake (Brain [8]) was 0.42 % ID/g and the Drug uptake (Brain [9]) was 0.41 % ID/g. It also gave a Drug uptake (Brain [10]) of 0.47 % ID/g, a Drug uptake (Brain [11]) of 0.55 % ID/g and a Drug uptake (Heart [12]) of 5.53 % ID/g. The Drug uptake (Heart [13]) was 3.37 % ID/g, the Drug uptake (Heart [14]) was 3.35 % ID/g and the Drug uptake (Heart [15]) was 2.09 % ID/g. It also gave a Drug uptake (Heart [16]) of 3.39 % ID/g, a Drug uptake (Liver [17]) of 47.12 % ID/g and a Drug uptake (Liver [18]) of 40.18 % ID/g. For the same compound, the Drug uptake (Liver [19]) was 42.17 % ID/g, the Drug uptake (Liver [20]) was 47.7 % ID/g and the Drug uptake (Liver [21]) was 45.74 % ID/g. It also gave a Drug uptake (Spleen [22]) of 11.46 % ID/g, a Drug uptake (Spleen [23]) of 12.61 % ID/g and a Drug uptake (Spleen [24]) of 14.82 % ID/g. It also gave a Drug uptake (Spleen [25]) of 14.58 % ID/g, a Drug uptake (Spleen [26]) of 21.98 % ID/g and a Drug uptake (Lung [27]) of 20.89 % ID/g. For the same compound, the Drug uptake (Lung [28]) was 18.99 % ID/g, the Drug uptake (Lung [29]) was 15.69 % ID/g and the Drug uptake (Lung [30]) was 12.99 % ID/g. For the same compound, the Drug uptake (Lung [31]) was 6.29 % ID/g, the Drug uptake (Kidney [32]) was 4.69 % ID/g and the Drug uptake (Kidney [33]) was 4.37 % ID/g. The Drug uptake (Kidney [34]) was 4.91 % ID/g, the Drug uptake (Kidney [35]) was 6.35 % ID/g and the Drug uptake (Stomach [36]) was 0.61 %ID. For the same compound, the Drug uptake (Stomach [37]) was 1.48 %ID, the Drug uptake (Stomach [38]) was 3.25 %ID and the Drug uptake (Stomach [39]) was 4.28 %ID. The Drug uptake (Stomach [40]) was 3.36 %ID, the Drug uptake (Muscle tissue [41]) was 0.85 % ID/g and the Drug uptake (Muscle tissue [42]) was 0.97 % ID/g. It also gave a Drug uptake (Muscle tissue [43]) of 1.25 % ID/g, a Drug uptake (Muscle tissue [44]) of 0.93 % ID/g and a Drug uptake (Muscle tissue [45]) of 0.76 % ID/g. The Drug uptake (Kidney [46]) was 4.56 % ID/g.
